Values after ≈ are worked out from the molar mass of the structure shown.
Legend:
[1] = Lipophilicity, log P of the compound; format: physicochemical; settings: octanol/water
Staphylococcus aureus [2] = assay: Antibacterial activity against methicillin-sensitive Staphylococcus aureus FDA 209P after 20 hrs by liquid microdilution method; format: functional
Summary of the method: (§1)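 Two-fold serial dilutions of compound in Mueller–Hinton broth, inoculated with 1 × 10^4 cells and cultured at 37 °C for 20 h in microtiter wells.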

Bacillus subtilis = assay: Antibacterial activity against drug-sensitive Bacillus subtilis 168 after 20 hrs by liquid microdilution method; format: functional; settings: subsp. subtilis str. 168, 20 h; summary of the method: as §1
Escherichia coli = assay: Antibacterial activity against drug-sensitive Escherichia coli K-12 W3110 after 20 hrs by liquid microdilution method; format: functional; settings: K-12 substr. W3110, 20 h; summary of the method: as §1
Salmonella typhimurium = assay: Antibacterial activity against drug-sensitive Salmonella typhimurium LT2 after 20 hrs by liquid microdilution method; format: functional, Salmonella enterica subsp. enterica serovar Typhimurium; settings: Salmonella enterica, LT2, 20 h; summary of the method: as §1
Pseudomonas aeruginosa = assay: Antibacterial activity against drug-sensitive Pseudomonas aeruginosa PAO1 after 20 hrs by liquid microdilution method; format: functional; settings: PAO1, 20 h; summary of the method: as §1
[3] = Hemolytic activity in rabbit RBC at 50 uM after 20 mins relative to control; format: ADME, cell-based, Oryctolagus cuniculus, Erythrocyte; settings: rabbit red blood cells (erythrocytes), read-out: Activity
Summary of the method: (§2)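 Rabbit erythrocytes suspended in 150 mM NaCl/10 mM Hepes-NaOH, pH 7.4, at 0.5% hematocrit (final) and incubated with compound at 37 °C. The table footnote gives 20 min; the methods section gives 30 min. Hemolysis was read as absorbance at 540 nm, with 50 µM lysolecithin defining 100% hemolysis.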

[4] = Hemolytic activity in rabbit RBC at 20 uM after 20 mins relative to control; format: ADME, cell-based, Oryctolagus cuniculus, Erythrocyte; settings: rabbit red blood cells (erythrocytes), read-out: Activity; summary of the method: as §2
[5] = Hemolytic activity in rabbit RBC at 10 uM after 20 mins relative to control; format: ADME, cell-based, Oryctolagus cuniculus, Erythrocyte; settings: rabbit red blood cells (erythrocytes), read-out: Activity; summary of the method: as §2
[6] = Hemolytic activity in rabbit RBC at 5 uM after 20 mins relative to control; format: ADME, cell-based, Oryctolagus cuniculus, Erythrocyte; settings: rabbit red blood cells (erythrocytes), read-out: Activity; summary of the method: as §2
[7] = Hemolytic activity in rabbit RBC at 2 uM after 20 mins relative to control; format: ADME, cell-based, Oryctolagus cuniculus, Erythrocyte; settings: rabbit red blood cells (erythrocytes), read-out: Activity; summary of the method: as §2
[8] = Hemolytic activity in rabbit RBC at 1 uM after 20 mins relative to control; format: ADME, cell-based, Oryctolagus cuniculus, Erythrocyte; settings: rabbit red blood cells (erythrocytes), read-out: Activity; summary of the method: as §2
Staphylococcus aureus [9] = assay: Antibacterial activity against methicillin-resistant Staphylococcus aureus MS29202 after 18 to 20 hrs by agar dilution method; format: functional
Summary of the method: (§3)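 Agar dilution per CLSI. Overnight broth cultures were diluted 100-fold, and one loopful (about 10^5 to 10^4 CFU) was spotted onto agar plates containing the CD. Growth was scored after 18–20 h at 37 °C. MIC values are in µM.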

Streptococcus agalactiae = assay: Antibacterial activity against drug-resistant Streptococcus agalactiae B1 after 18 to 20 hrs by agar dilution method; format: functional; summary of the method: as §3
Enterococcus faecium = assay: Antibacterial activity against drug-resistant Enterococcus faecium MS29120 after 18 to 20 hrs by agar dilution method; format: functional; summary of the method: as §3
Enterococcus faecalis [10] = assay: Antibacterial activity against drug-resistant Enterococcus faecalis MS29030 after 18 to 20 hrs by agar dilution method; format: functional; summary of the method: as §3
Enterococcus faecalis [11] = assay: Antibacterial activity against vancomycin-resistant Enterococcus faecalis MS29016 after 18 to 20 hrs by agar dilution method; format: functional; summary of the method: as §3

SMILES | logP [1] | MIC (Staphylococcus aureus [2]) | MIC (Bacillus subtilis) | MIC (Escherichia coli) | MIC (Salmonella typhimurium) | MIC (Pseudomonas aeruginosa) | hemolysis at 20 min, 50 µM [3] | hemolysis at 20 min, 20 µM [4] | hemolysis at 20 min, 10 µM [5] | hemolysis at 20 min, 5 µM [6] | hemolysis at 20 min, 2 µM [7] | hemolysis at 20 min, 1 µM [8] | MIC (Staphylococcus aureus [9]) | MIC (Streptococcus agalactiae) | MIC (Enterococcus faecium) | MIC (Enterococcus faecalis [10]) | MIC (Enterococcus faecalis [11])
O[C@@H]1[C@@H](O)[C@H]2O[C@H]3[C@H](O)[C@@H](O)[C@@H](O[C@H]4[C@H](O)[C@@H](O)[C@@H](O[C@H]5[C@H](O)[C@@H](O)[C@@H](O[C@H]6[C@H](O)[C@@H](O)[C@@H](O[C@H]7[C@H](O)[C@@H](O)[C@@H](O[C@H]8[C@H](O)[C@@H](O)[C@@H](O[C@@H]1[C@@H](Cn1cc(CNCc9ccccc9)nn1)O2)O[C@@H]8Cn1cc(CNCc2ccccc2)nn1)O[C@@H]7Cn1cc(CNCc2ccccc2)nn1)O[C@@H]6Cn1cc(CNCc2ccccc2)nn1)O[C@@H]5Cn1cc(CNCc2ccccc2)nn1)O[C@@H]4Cn1cc(CNCc2ccccc2)nn1)O[C@@H]3Cn1cc(CNCc2ccccc2)nn1 | -0.26 | 5 µM (≈ 11.6 µg/mL) | 5 µM (≈ 11.6 µg/mL) | 21 µM (≈ 48.9 µg/mL) | 21 µM (≈ 48.9 µg/mL) | 21 µM (≈ 48.9 µg/mL) | 11% | 3% | 2% | 4% | 4% | 2% | 41 µM (≈ 95.4 µg/mL) | 21 µM (≈ 48.9 µg/mL) | 41 µM (≈ 95.4 µg/mL) | > 41 µM | 41 µM (≈ 95.4 µg/mL)
CC(C)CCCNCc1cn(C[C@H]2O[C@@H]3O[C@H]4[C@H](O)[C@@H](O)[C@@H](O[C@H]5[C@H](O)[C@@H](O)[C@@H](O[C@H]6[C@H](O)[C@@H](O)[C@@H](O[C@H]7[C@H](O)[C@@H](O)[C@@H](O[C@H]8[C@H](O)[C@@H](O)[C@@H](O[C@H]9[C@H](O)[C@@H](O)[C@@H](O[C@H]2[C@H](O)[C@H]3O)O[C@@H]9Cn2cc(CNCCCC(C)C)nn2)O[C@@H]8Cn2cc(CNCCCC(C)C)nn2)O[C@@H]7Cn2cc(CNCCCC(C)C)nn2)O[C@@H]6Cn2cc(CNCCCC(C)C)nn2)O[C@@H]5Cn2cc(CNCCCC(C)C)nn2)O[C@@H]4Cn2cc(CNCCCC(C)C)nn2)nn1 | -0.15 | 3 to 10 µM (≈ 6.85 to 22.8 µg/mL) | 3 µM (≈ 6.85 µg/mL) | 10 µM (≈ 22.8 µg/mL) | 10 µM (≈ 22.8 µg/mL) | 5 µM (≈ 11.4 µg/mL) | 56% | 23% | 15% | 7% | 5% | 5% | 21 µM (≈ 48 µg/mL) | 5 µM (≈ 11.4 µg/mL) | 10 µM (≈ 22.8 µg/mL) | > 42 µM | 42 µM (≈ 96 µg/mL)
O[C@@H]1[C@@H](O)[C@H]2O[C@H]3[C@H](O)[C@@H](O)[C@@H](O[C@H]4[C@H](O)[C@@H](O)[C@@H](O[C@H]5[C@H](O)[C@@H](O)[C@@H](O[C@H]6[C@H](O)[C@@H](O)[C@@H](O[C@H]7[C@H](O)[C@@H](O)[C@@H](O[C@H]8[C@H](O)[C@@H](O)[C@@H](O[C@@H]1[C@@H](Cn1cc(CNCC9CCCC9)nn1)O2)O[C@@H]8Cn1cc(CNCC2CCCC2)nn1)O[C@@H]7Cn1cc(CNCC2CCCC2)nn1)O[C@@H]6Cn1cc(CNCC2CCCC2)nn1)O[C@@H]5Cn1cc(CNCC2CCCC2)nn1)O[C@@H]4Cn1cc(CNCC2CCCC2)nn1)O[C@@H]3Cn1cc(CNCC2CCCC2)nn1 | -0.58 | 1 to 5 µM (≈ 2.27 to 11.4 µg/mL) | 21 µM (≈ 47.7 µg/mL) | 21 µM (≈ 47.7 µg/mL) | > 42 µM | > 42 µM | 8% | 2% | 1% | 1% | 1% | 2% | 21 µM (≈ 47.7 µg/mL) | 10 µM (≈ 22.7 µg/mL) | 21 µM (≈ 47.7 µg/mL) | > 42 µM | > 42 µM
O[C@@H]1[C@@H](O)[C@H]2O[C@H]3[C@H](O)[C@@H](O)[C@@H](O[C@H]4[C@H](O)[C@@H](O)[C@@H](O[C@H]5[C@H](O)[C@@H](O)[C@@H](O[C@H]6[C@H](O)[C@@H](O)[C@@H](O[C@H]7[C@H](O)[C@@H](O)[C@@H](O[C@H]8[C@H](O)[C@@H](O)[C@@H](O[C@@H]1[C@@H](Cn1cc(CNCC9CCCCC9)nn1)O2)O[C@@H]8Cn1cc(CNCC2CCCCC2)nn1)O[C@@H]7Cn1cc(CNCC2CCCCC2)nn1)O[C@@H]6Cn1cc(CNCC2CCCCC2)nn1)O[C@@H]5Cn1cc(CNCC2CCCCC2)nn1)O[C@@H]4Cn1cc(CNCC2CCCCC2)nn1)O[C@@H]3Cn1cc(CNCC2CCCCC2)nn1 | -0.16 | 3 to 10 µM (≈ 7.11 to 23.7 µg/mL) | 3 µM (≈ 7.11 µg/mL) | 5 µM (≈ 11.8 µg/mL) | 10 µM (≈ 23.7 µg/mL) | 20 µM (≈ 47.4 µg/mL) | 107% | 78% | 38% | 13% | 0% | 0% | 40 µM (≈ 94.8 µg/mL) | 40 µM (≈ 94.8 µg/mL) | 20 µM (≈ 47.4 µg/mL) | > 40 µM | 40 µM (≈ 94.8 µg/mL)
O[C@@H]1[C@@H](O)[C@H]2O[C@H]3[C@H](O)[C@@H](O)[C@@H](O[C@H]4[C@H](O)[C@@H](O)[C@@H](O[C@H]5[C@H](O)[C@@H](O)[C@@H](O[C@H]6[C@H](O)[C@@H](O)[C@@H](O[C@H]7[C@H](O)[C@@H](O)[C@@H](O[C@H]8[C@H](O)[C@@H](O)[C@@H](O[C@@H]1[C@@H](Cn1cc(CNCCc9ccccc9)nn1)O2)O[C@@H]8Cn1cc(CNCCc2ccccc2)nn1)O[C@@H]7Cn1cc(CNCCc2ccccc2)nn1)O[C@@H]6Cn1cc(CNCCc2ccccc2)nn1)O[C@@H]5Cn1cc(CNCCc2ccccc2)nn1)O[C@@H]4Cn1cc(CNCCc2ccccc2)nn1)O[C@@H]3Cn1cc(CNCCc2ccccc2)nn1 | -0.13 | 3 to 5 µM (≈ 7.27 to 12.1 µg/mL) | 3 µM (≈ 7.27 µg/mL) | 10 µM (≈ 24.2 µg/mL) | 10 µM (≈ 24.2 µg/mL) | 10 µM (≈ 24.2 µg/mL) | 40% | 23% | 12% | 7% | 3% | 3% | 20 µM (≈ 48.5 µg/mL) | 10 µM (≈ 24.2 µg/mL) | 20 µM (≈ 48.5 µg/mL) | 40 µM (≈ 97 µg/mL) | 40 µM (≈ 97 µg/mL)
CCC(CC)CNCc1cn(C[C@H]2O[C@@H]3O[C@H]4[C@H](O)[C@@H](O)[C@@H](O[C@H]5[C@H](O)[C@@H](O)[C@@H](O[C@H]6[C@H](O)[C@@H](O)[C@@H](O[C@H]7[C@H](O)[C@@H](O)[C@@H](O[C@H]8[C@H](O)[C@@H](O)[C@@H](O[C@H]9[C@H](O)[C@@H](O)[C@@H](O[C@H]2[C@H](O)[C@H]3O)O[C@@H]9Cn2cc(CNCC(CC)CC)nn2)O[C@@H]8Cn2cc(CNCC(CC)CC)nn2)O[C@@H]7Cn2cc(CNCC(CC)CC)nn2)O[C@@H]6Cn2cc(CNCC(CC)CC)nn2)O[C@@H]5Cn2cc(CNCC(CC)CC)nn2)O[C@@H]4Cn2cc(CNCC(CC)CC)nn2)nn1 | -0.08 | 3 to 5 µM (≈ 6.85 to 11.4 µg/mL) | 3 µM (≈ 6.85 µg/mL) | 10 µM (≈ 22.8 µg/mL) | 42 µM (≈ 96 µg/mL) | 42 µM (≈ 96 µg/mL) | 12% | 8% | 8% | 3% | 1% | 5% | 21 µM (≈ 48 µg/mL) | 3 µM (≈ 6.85 µg/mL) | 10 µM (≈ 22.8 µg/mL) | > 42 µM | 21 µM (≈ 48 µg/mL)
CCCC(C)CCNCc1cn(C[C@H]2O[C@@H]3O[C@H]4[C@H](O)[C@@H](O)[C@@H](O[C@H]5[C@H](O)[C@@H](O)[C@@H](O[C@H]6[C@H](O)[C@@H](O)[C@@H](O[C@H]7[C@H](O)[C@@H](O)[C@@H](O[C@H]8[C@H](O)[C@@H](O)[C@@H](O[C@H]9[C@H](O)[C@@H](O)[C@@H](O[C@H]2[C@H](O)[C@H]3O)O[C@@H]9Cn2cc(CNCCC(C)CCC)nn2)O[C@@H]8Cn2cc(CNCCC(C)CCC)nn2)O[C@@H]7Cn2cc(CNCCC(C)CCC)nn2)O[C@@H]6Cn2cc(CNCCC(C)CCC)nn2)O[C@@H]5Cn2cc(CNCCC(C)CCC)nn2)O[C@@H]4Cn2cc(CNCCC(C)CCC)nn2)nn1 (some centres undefined) | 0.27 | 3 to 20 µM (≈ 7.15 to 47.7 µg/mL) | 10 µM (≈ 23.8 µg/mL) | 5 µM (≈ 11.9 µg/mL) | 10 µM (≈ 23.8 µg/mL) | 10 µM (≈ 23.8 µg/mL) | 119% | 108% | 99% | 73% | 30% | 10% | 40 µM (≈ 95.3 µg/mL) | 20 µM (≈ 47.7 µg/mL) | 20 µM (≈ 47.7 µg/mL) | > 40 µM | 40 µM (≈ 95.3 µg/mL)

From ChEMBL document CHEMBL4257484, “Membrane-active antimicrobial poly(amino-modified alkyl) β-cyclodextrins synthesized via click reactions” (Medchemcomm, 2018)
